Efflux pump inh – antifungal efflux pump inhibition, Nile Red retention; S. cerevisiae Candida pump triplex; inhibition, % at 10 µM; 0.44% of 330,000 active; AID 485275;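 active means plate passing quality check with inhibition over a set limit, or well fluorescence over plate mean plus 4 SD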;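 further: Nile Red retained in pooled yeast measured as flow cytometry median fluorescence; 0% = buffer negative control and 100% = Enniatin B positive control; higher means more Nile Red kept so more efflux inhibition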
CR mimetic SO – caloric restriction mimetics inhibiting age-related superoxide in yeast | S. cerevisiae aged cells, superoxide DHE fluorescence; stronger effect = lower value | superoxide response (% of plate mean), % at 10 µM | 0.18% of 330,000 active;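 active means superoxide response under a set limit, about three screen SD below normal, cut at about 65% in these data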;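 further: yeast aged for seven days with compound at 30 °C before DHE staining; 100% = average MFI of all compound-treated wells on the plate with controls excluded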
HDAC3 inhib – blocks human histone deacetylase 3. recombinant HDAC3, fluorogenic peptide/trypsin coupled, fluorescence. AID 2718. O15379. inhibition, % at 8.3 µM. 0.15% of 320,000 active; in the data active means inhibition above about 26%, passing the limit was not always enough
IDE cell inh – cellular human IDE inhibition | P14735 | HEK cells, FAbetaB cleavage, fluorescence polarization | inhibition, % at 5.59 µM | 0.41% of 320,000 active | AID 434962;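 active means percent inhibition above the average of all tested compounds plus 3 SD, set per screening campaign, cut at about 16% in these data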;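 further: IDE supplied by intact live HEK cells; FP after avidin binding of uncleaved biotin substrate so inhibition keeps polarization high; 0% = DMSO wells and 100% = 60 µM reference IDE inhibitor Ii1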
Target sequence (P14735 whole entry, looked up): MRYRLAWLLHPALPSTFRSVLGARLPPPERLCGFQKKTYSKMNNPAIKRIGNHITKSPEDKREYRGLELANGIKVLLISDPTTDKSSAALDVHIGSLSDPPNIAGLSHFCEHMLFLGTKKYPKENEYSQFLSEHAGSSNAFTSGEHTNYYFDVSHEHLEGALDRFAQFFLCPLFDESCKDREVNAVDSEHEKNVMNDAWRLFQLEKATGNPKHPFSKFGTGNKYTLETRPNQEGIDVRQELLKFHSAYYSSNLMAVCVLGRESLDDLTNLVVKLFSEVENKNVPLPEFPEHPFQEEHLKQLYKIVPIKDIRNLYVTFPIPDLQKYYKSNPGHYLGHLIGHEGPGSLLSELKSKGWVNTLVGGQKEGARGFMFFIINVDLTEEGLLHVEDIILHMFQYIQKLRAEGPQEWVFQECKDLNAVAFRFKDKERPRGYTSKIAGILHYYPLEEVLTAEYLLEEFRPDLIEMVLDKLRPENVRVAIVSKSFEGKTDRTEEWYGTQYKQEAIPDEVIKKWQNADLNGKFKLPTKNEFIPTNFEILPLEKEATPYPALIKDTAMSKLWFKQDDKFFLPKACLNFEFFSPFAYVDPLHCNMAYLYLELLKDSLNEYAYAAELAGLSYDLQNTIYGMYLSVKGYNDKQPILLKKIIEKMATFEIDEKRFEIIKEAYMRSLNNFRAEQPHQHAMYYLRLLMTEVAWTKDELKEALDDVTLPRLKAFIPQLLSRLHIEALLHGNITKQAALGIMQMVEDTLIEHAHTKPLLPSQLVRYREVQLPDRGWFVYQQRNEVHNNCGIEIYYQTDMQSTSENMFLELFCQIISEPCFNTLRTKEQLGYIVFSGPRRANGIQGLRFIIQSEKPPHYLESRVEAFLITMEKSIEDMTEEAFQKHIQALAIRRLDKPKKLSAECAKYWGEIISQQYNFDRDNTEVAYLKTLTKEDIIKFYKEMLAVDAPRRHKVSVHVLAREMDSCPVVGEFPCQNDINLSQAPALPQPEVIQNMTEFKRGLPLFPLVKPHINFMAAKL
TbMetRS inhib – Trypanosoma brucei MetRS inhibition. purified T. brucei MetRS, ATP depletion, Kinase-Glo luminescence. inhibition, % at 11.9 µM. 0.4% of 360,000 active. AID 624268;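 active means inhibition above a per-plate cutoff of the control wells' mean inhibition plus 3 SD, cut at about 5.5% in these data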;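 further: 0% = DMSO wells median and 100% = median of wells with control inhibitor compound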
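Material: parasite MetRS enzyme / Replication: singlicate, one well per compound / Signal: luminescence of leftover ATP / Schedule: 2 h aminoacylation at 25 °C after 15 min preincubation / Medium: HEPES-MgCl2-KCl buffer plus DTT, spermine, BSA, pyrophosphatase / Doses: 11.9 µM single point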
IDE cell activ – boosts human insulin-degrading enzyme activity in HEK cells; 0.073% of 340,000 active; activation, % at 5.96 µM; FAbeta-B cleavage, fluorescence polarization; 0% vehicle, 100% cell-free pure enzyme wells; P14735;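 active means activation above the mean of all tested compounds plus 3 SD, set per screening campaign, cut at about 17% in these data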
IDE inh confirm – confirmation of human insulin-degrading enzyme inhibitors in cells | shares compounds with IDE cell inh | HEK cells, FAbetaB cleavage, fluorescence polarization | inhibition, % at 5.59 µM | 51% of 1,200 active | AID 435028;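 active means mean inhibition across triplicate wells above the cutoff set by the earlier primary insulin-degrading enzyme screen, cut at about 16% in these data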;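 further: 0% = DMSO wells and 100% = 60 µM reference IDE inhibitor Ii1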
HEK293 tox – counter-screen for IDE inhibitors: cytotoxicity in HEK cells | shares compounds with IDE cell inh | HEK293 cytotoxicity, ATP luminescence | inhibition, % at 5.59 µM | 28% of 1,200 active | AID 449730; in the data active means inhibition above about 22%;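 further: 0% = vehicle wells and 100% = reference cytotoxic drug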
* hit, by the source's call; . = not tested or not shown. Hits are enriched below; roughly 1.4% of the tested compounds scored in any of these assays.

SMILES | Efflux pump inh | CR mimetic SO | HDAC3 inhib | IDE cell inh | TbMetRS inhib | IDE cell activ | IDE inh confirm | HEK293 tox
CCOc1ccc(N2C(=O)S/C(=C\c3ccc(O)c(OC)c3)C2=O)cc1 | 0 | 86 | 4 | 19* | 0 | -11 | 20* | 7
CCOc1cc(/C=C2\SC(=S)N(Nc3ccccc3)C2=O)ccc1O | 0 | 94 | 12 | 53* | 0 | -78 | 128* | 7
COC(=O)C1(C(=O)OC)C2CCCCC2N(S(=O)(=O)c2ccc(C)cc2)[C@@H]1CC(C)=O (stereo partly specified) | . | . | . | . | 0 | . | . | .
CC1(C)CC(=O)C/C(=N/NC(=O)c2ccc(-c3ccccc3)cc2)C1 | 0 | 92 | -1 | 18* | 0 | -11 | 14 | 5
COC(=O)c1cc(Sc2cccc(Cl)c2Cl)ccn1 | 0 | 126 | 1 | 19* | -1 | -14 | 0 | 12
N#C/C(=C(/O)c1ccc([N+](=O)[O-])o1)c1nc2ccccc2[nH]1 | 0 | 103 | 5 | 12 | -1 | -51 | . | .
CC(Oc1ccccc1F)C(=O)NNC(=O)c1ccc(-n2cncn2)c([N+](=O)[O-])c1 (stereo unspecified) | . | . | . | . | 5 | 0 | . | .
O=C(COc1ccc2c3c(c(=O)oc2c1)CCC3)N1CCN(c2ccccc2)CC1 | 0 | 92 | -4 | 18* | 0 | -13 | 5 | 7
CN(C)C=Nc1c(Br)cc(Br)c2nonc12 | 0 | 112 | 2 | 26* | 0 | -31 | 62* | 7
CC(=O)c1sc(N/N=C\c2ccccc2O)nc1C | 0 | 100 | 6 | 31* | 0 | -37 | 48* | 6
COc1ccc(-n2c(Cc3cccn3C)nnc2SCC(=O)Nc2cccc(OC)c2)cc1 | 0 | 106 | -9 | -2 | 0 | 4 | . | .
COC(=O)c1ccc2c(c1)C(=O)/C(=C/c1ccc(O)cc1)O2 | 0 | 94 | 5 | 55* | 0 | -106 | 86* | 21
O=C(N/N=C/c1ccncc1)/C(=C/c1ccccc1)NC(=O)c1ccccc1 | 0 | 97 | 10 | -2 | 0 | 4 | . | .
Cc1csc2ncnc(NNC(=O)c3ccc(Cl)cc3)c12 | 0 | 97 | -2 | 17* | 1 | -1 | 5 | 34*
CCCNC(=O)C1(C)CCCN(Cc2ccc(Cl)cc2)C1 (stereo unspecified) | . | . | . | . | 0 | . | . | .
NC[C@H](O)c1ccc(O)c(O)c1 | 0 | 86 | 3 | -1 | -1 | 5 | . | .
COc1ccc2nc(Nc3sc4c(c3C(N)=O)CCCC4)sc2c1 | 0 | 99 | 2 | 20* | -1 | -13 | 2 | 8
COc1ccc(/C=C2\SC(=O)NC2=S)cc1OC | 0 | 96 | . | 68* | 0 | -29 | 8 | 16
O=S(=O)(c1cccc(NC(=S)N2CCN(c3ccccc3)CC2)c1)C(F)F | 0 | 109 | 6 | 19* | 2 | -21 | 4 | 7
COCCNC(=O)/C(C#N)=C/c1ccc(N2CCOCC2)o1 | 0 | 115 | 9 | 16* | 0 | -16 | 16 | 7
CC(=O)C1=C(O)CC(C)(C)CC1=NCc1nc2ccccc2[nH]1 | 0 | 85 | -1 | 2 | 3 | -3 | . | .
C[C@H](NC(=O)c1[nH]cnc1C(=O)Nc1ccccc1)c1ccccc1 | 0 | 128 | 5 | -3 | 0 | 4 | . | .
N#CC1=C(N)SC(N)=C(C#N)C1c1cccc(O)c1 | 0 | 103 | 3 | 20* | 1 | -9 | 6 | 10
O=C(O)c1ccc(N/N=C/C=C/c2ccc([N+](=O)[O-])o2)cc1 | 0 | 130 | 5 | 50* | -1 | -47 | 73* | 8
COCCN1CC(CNC(=O)c2cc(COc3ccc(C)c(C)c3)on2)CC1=O (stereo unspecified) | 0 | 98 | 0 | 17* | 0 | -14 | 7 | 11
O=C(O)Cn1c2c(c3ccccc31)CSc1ccc(Cl)cc1-2 | 0 | 94 | -1 | 24* | -1 | -8 | 3 | 8
